{"source": "ChEMBL document CHEMBL3856257", "about": "“Benzo[b]thiophene-2-carboxamide derivatives as potent urotensin-II receptor antagonists” (Bioorg Med Chem Lett, 2016)", "data": [{"test_system": "not listed separately", "assay": "Metabolic stability in human liver microsomes after 30 mins", "format": "ADME", "conditions": "read-out: Stability", "units": {"remaining at 0.5 h": "%"}, "values": [{"smiles": "N#Cc1ccc2sc(C(=O)NC3CCN(Cc4ccc(OC5CCNCC5)c(Br)c4)CC3)cc2c1", "remaining at 0.5 h": 85}]}, {"test_system": "not listed separately", "assay": "Metabolic stability in rat liver microsomes after 30 mins", "format": "ADME", "conditions": "read-out: Stability", "units": {"remaining at 0.5 h": "%"}, "values": [{"smiles": "N#Cc1ccc2sc(C(=O)NC3CCN(Cc4ccc(OC5CCNCC5)c(Br)c4)CC3)cc2c1", "remaining at 0.5 h": 74}]}, {"target": "CYP2D6 (Homo sapiens, UniProt P10635)", "sequence (P10635 whole entry)": "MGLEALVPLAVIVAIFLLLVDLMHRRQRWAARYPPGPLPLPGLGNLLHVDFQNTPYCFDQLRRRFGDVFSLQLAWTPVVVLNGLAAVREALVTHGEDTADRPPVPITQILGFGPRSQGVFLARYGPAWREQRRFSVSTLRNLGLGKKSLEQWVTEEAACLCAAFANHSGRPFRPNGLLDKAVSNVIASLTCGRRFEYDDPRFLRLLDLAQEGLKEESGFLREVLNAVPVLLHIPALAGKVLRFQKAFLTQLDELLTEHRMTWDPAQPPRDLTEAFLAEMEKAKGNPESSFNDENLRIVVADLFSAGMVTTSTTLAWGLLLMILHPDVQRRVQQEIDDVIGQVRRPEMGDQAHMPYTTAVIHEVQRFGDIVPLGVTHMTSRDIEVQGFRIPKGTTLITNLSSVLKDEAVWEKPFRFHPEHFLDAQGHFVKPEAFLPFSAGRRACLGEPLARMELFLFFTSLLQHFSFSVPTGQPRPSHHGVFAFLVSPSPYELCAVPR", "assay": "Inhibition of CYP2D6 (unknown origin) at 10 uM", "format": "ADME", "conditions": "not given", "units": {"inhibition at 10 µM": "%"}, "values": [{"smiles": "N#Cc1ccc2sc(C(=O)NC3CCN(Cc4ccc(OC5CCNCC5)c(Br)c4)CC3)cc2c1", "inhibition at 10 µM": 55}]}, {"target": "CYP3A4 (Homo sapiens, UniProt P08684)", "sequence (P08684 whole entry)": "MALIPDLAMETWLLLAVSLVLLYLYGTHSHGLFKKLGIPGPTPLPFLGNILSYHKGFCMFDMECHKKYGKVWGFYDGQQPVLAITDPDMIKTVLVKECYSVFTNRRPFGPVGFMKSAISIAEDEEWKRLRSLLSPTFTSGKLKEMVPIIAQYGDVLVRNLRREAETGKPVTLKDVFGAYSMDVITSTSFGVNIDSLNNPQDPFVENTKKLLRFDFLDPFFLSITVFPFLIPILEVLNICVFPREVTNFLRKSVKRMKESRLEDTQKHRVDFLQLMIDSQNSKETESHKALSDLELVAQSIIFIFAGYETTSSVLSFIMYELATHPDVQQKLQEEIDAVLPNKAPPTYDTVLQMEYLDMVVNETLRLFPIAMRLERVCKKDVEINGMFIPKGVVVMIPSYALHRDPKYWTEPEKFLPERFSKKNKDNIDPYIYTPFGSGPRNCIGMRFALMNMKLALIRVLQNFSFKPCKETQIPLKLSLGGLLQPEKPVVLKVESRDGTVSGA", "assay": "Inhibition of CYP3A4 (unknown origin) at 10 uM", "format": "ADME", "conditions": "not given", "units": {"inhibition at 10 µM": "%"}, "values": [{"smiles": "N#Cc1ccc2sc(C(=O)NC3CCN(Cc4ccc(OC5CCNCC5)c(Br)c4)CC3)cc2c1", "inhibition at 10 µM": 75}]}, {"target": "T1, Urotensin-2 receptor (Homo sapiens, UniProt Q9UKP6)", "T1 sequence (Q9UKP6 whole entry)": "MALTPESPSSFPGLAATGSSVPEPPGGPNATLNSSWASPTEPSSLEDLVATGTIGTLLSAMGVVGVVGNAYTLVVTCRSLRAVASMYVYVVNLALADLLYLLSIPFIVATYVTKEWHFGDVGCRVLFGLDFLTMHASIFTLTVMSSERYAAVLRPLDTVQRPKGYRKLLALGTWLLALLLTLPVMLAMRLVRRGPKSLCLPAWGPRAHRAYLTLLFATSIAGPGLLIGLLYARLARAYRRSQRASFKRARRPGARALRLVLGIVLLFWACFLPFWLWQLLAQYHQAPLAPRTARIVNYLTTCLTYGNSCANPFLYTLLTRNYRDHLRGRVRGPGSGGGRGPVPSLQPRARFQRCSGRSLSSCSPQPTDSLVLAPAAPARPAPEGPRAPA", "assay": "Displacement of europium-labeled urotensin-2 from human recombinant urotensin-2 receptor expressed in HEK293 cell membranes after 90 mins by filtration based time resolved fluorometric assay", "conditions": "not given", "method_in_brief": "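Competitive binding against Eu-labeled U-II on membranes of HEK293 cells expressing human UT receptor, read by time-resolved fluorometry. IC50 values are means of at least two measurements.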", "units": {"IC50": "nM"}, "values": [{"smiles": "N#Cc1ccc2cc(C(=O)NC3CCN(Cc4ccc(OC5CCNCC5)c(Br)c4)CC3)sc2c1", "IC50": 80}, {"smiles": "O=C(NC1CCN(Cc2ccc(OC3CCNCC3)c(Br)c2)CC1)c1ccccn1", "IC50": 120}, {"smiles": "O=C(NC1CCN(Cc2ccc(OC3CCNCC3)c(Br)c2)CC1)c1cc2cc([N+](=O)[O-])ccc2s1", "IC50": 49}, {"smiles": "COc1cccc(-c2ccc3cc(C(=O)NC4CCN(Cc5ccc(OC6CCNCC6)c(Br)c5)CC4)sc3c2)c1", "IC50": 87}, {"smiles": "O=C(NC1CCN(Cc2ccc(OC3CCNCC3)c(Br)c2)CC1)c1cc2ccc(-c3ccc(F)cc3)cc2s1", "IC50": 74}, {"smiles": "Cc1ccc(-c2ccc3cc(C(=O)NC4CCN(Cc5ccc(OC6CCNCC6)c(Br)c5)CC4)sc3c2)cc1", "IC50": 140}, {"smiles": "O=C(NC1CCN(Cc2ccc(OC3CCNCC3)c(Br)c2)CC1)c1cc2cc(Br)ccc2s1", "IC50": 86}, {"smiles": "O=C(NC1CCN(Cc2ccc(OC3CCNCC3)c(Br)c2)CC1)c1cc2ccc(-c3ccccc3)cc2s1", "IC50": 90}, {"smiles": "O=C(NC1CCN(Cc2ccc(OC3CCNCC3)c(Br)c2)CC1)c1cc2ccc(-c3ccc(Cl)cc3)cc2s1", "IC50": 140}, {"smiles": "O=C(NC1CCN(Cc2ccc(OC3CCNCC3)c(Br)c2)CC1)c1cscn1", "IC50": 970}, {"smiles": "O=C(NC1CCN(Cc2ccc(OC3CCNCC3)c(Br)c2)CC1)c1cc2cc(Cl)ccc2s1", "IC50": 51}, {"smiles": "O=C(NC1CCN(Cc2ccc(OC3CCNCC3)c(Br)c2)CC1)c1cc2cc(-c3ccccc3)ccc2s1", "IC50": 310}, {"smiles": "Cc1ccc2sc(C(=O)NC3CCN(Cc4ccc(OC5CCNCC5)c(Br)c4)CC3)cc2c1", "IC50": 74}, {"smiles": "O=C(NC1CCN(Cc2ccc(OC3CCNCC3)c(Br)c2)CC1)c1cc2cc(F)ccc2s1", "IC50": 53}, {"smiles": "O=C(NC1CCN(Cc2ccc(OC3CCNCC3)c(Br)c2)CC1)c1cc2ccccc2s1", "IC50": 63}, {"smiles": "O=C(NC1CCN(Cc2ccc(OC3CCNCC3)c(Br)c2)CC1)c1cnccn1", "IC50": 610}, {"smiles": "O=C(NC1CCN(Cc2ccc(OC3CCNCC3)c(Br)c2)CC1)c1ccco1", "IC50": 770}, {"smiles": "COc1ccc(-c2ccc3cc(C(=O)NC4CCN(Cc5ccc(OC6CCNCC6)c(Br)c5)CC4)sc3c2)cc1", "IC50": 49}, {"smiles": "COc1ccc2sc(C(=O)NC3CCN(Cc4ccc(OC5CCNCC5)c(Br)c4)CC3)cc2c1", "IC50": 100}, {"smiles": "N#Cc1ccc2sc(C(=O)NC3CCN(Cc4ccc(OC5CCNCC5)c(Br)c4)CC3)cc2c1", "IC50": 25}, {"smiles": "O=C(NC1CCN(Cc2ccc(OC3CCNCC3)c(Br)c2)CC1)c1ccno1", "IC50": 340}, {"smiles": "COc1ccccc1-c1ccc2cc(C(=O)NC3CCN(Cc4ccc(OC5CCNCC5)c(Br)c4)CC3)sc2c1", "IC50": 560}, {"smiles": "O=C(NC1CCN(Cc2ccc(OC3CCNCC3)c(Br)c2)CC1)c1cccs1", "IC50": 130}, {"smiles": "CCc1ccc2sc(C(=O)NC3CCN(Cc4ccc(OC5CCNCC5)c(Br)c4)CC3)cc2c1", "IC50": 180}, {"smiles": "O=C(NC1CCN(Cc2ccc(OC3CCNCC3)c(Br)c2)CC1)c1cc2cc(C(F)(F)F)ccc2s1", "IC50": 100}]}]}
